Measured values published in article PMC5542026 (Cell, 2017).
In brackets after ≈: the same amount, converted by molar mass. *1 amine or outer side, *2 acyl side, *3 side chain or, on linkers, in order; H or OH if unused. Where a SMILES comes first, the peptide text is derived from it. Bridges are numbered along the chain shown (N, C = ends). [ ]: non-standard residue; d: D form. The star is where a group is joined. X2 = C[C@H](Oc1ccc([C@H](N[*:1])C(=O)[*:2])cc1)[C@@]1(/C=C/C(=O)[*:3])CO1; X1 = CC(C)[C@H](O)[C@H](C)C(=O)*; aIle = CC[C@@H](C)[C@H](N)C(=O)O; dNMeF = CN[C@H](Cc1ccccc1)C(=O)O; aThr = C[C@H](O)[C@H](N)C(=O)O

Assays:
E. coli strain D21f2tolC [1] = assay: Broth-microdilution MIC, wild-type parent; assay type: cell-based; details: LB broth, 16 h, growth inhibited by >90%
S. pyogenes ATCC 12344 = assay: Broth-microdilution MIC, wild-type parent; assay type: cell-based; details: Todd Hewitt broth, 16 h, growth inhibited by >90%
E. coli RNAP core enzyme = E. coli RNAP core enzyme (Escherichia coli, UniProt P0A8T7+P0A8V2); assay: Single-nucleotide-addition reactions; assay type: biochemical; details: 25 μM PUM; 2.5 μM NTPs
Summary of the method: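 Elongation complexes were assembled on nucleic-acid scaffolds, annealed 5 min at 95°C and step-cooled to 4°C in 5 mM Tris-HCl pH 7.7, 200 mM NaCl, 10 mM MgCl2. Steps at 37°C: 10 min preincubation, 5 min with compound (0 or 25 μM), 5 min with single NTP.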

E. coli RNAP [2] = biological target: T1, E. coli RNAP (Escherichia coli, UniProt P0A8T7+P0A8V2); assay: Nucleotide addition in transcription initiation; assay type: biochemical; details: 500 μM PUM
Summary of the method: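 Run per an earlier published protocol, labelled with 5 μM [α32P]UTP (3 Bq/fmol). Reactions contained no inhibitor, the test compound, 2 μM rifampicin or 100 μM lipiarmycin.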

bacterial RNAP = bacterial RNAP (Escherichia coli, UniProt P0A8T7+P0A8V2); assay: RNAP-inhibitory activity in vitro; assay type: biochemical, E. coli; S. aureus; B. subtilis; details: read-out: IC50, inhibition of bacterial RNAP
E. coli RNAP [3] = biological target: T1, E. coli RNAP; assay: Nucleotide addition in transcription elongation; assay type: biochemical; details: 500 μM PUM
Summary of the method: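 Run per an earlier published protocol. Reactions contained no inhibitor, the test compound, 2 μM rifampicin or 100 μM lipiarmycin as comparator.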

[4] = biological target: [565Glu→Asp]β-RNAP σ^70 holoenzyme (Escherichia coli, UniProt P0A8T7+P0A8V2, E565D); assay: Fluorescence-detected transcription assay, mutant RNAP; assay type: biochemical, E. coli
human serum proteins = assay: Growth-curve assays in absence and presence of 30% human serum; assay type: in vitro ADME
E. coli strain D21f2tolC [5] = assay: MIC on LB agar; assay type: cell-based; details: E. coli D21f2tolC plated on LB agar
[6] = biological target: T2, E. coli RNAP σ^70 holoenzyme (Escherichia coli, UniProt P0A8T7+P0A8V2); assay: Formation of RNAP-promoter open complex; assay type: biochemical; details: 500 μM PUM
[7] = tested on: S. pyogenes and E. coli resistant mutants; assay: Cross-resistance between PUM and Lpm, Myx, Stl, CBR703, Sal; assay type: cell-based
[8] = biological target: T2, E. coli RNAP σ^70 holoenzyme; assay: Multiple-nucleotide-addition reactions; assay type: biochemical; details: 10 μM NTPs
[9] = tested on: S. pyogenes strain L49 or S. pneumoniae strain L44; assay: Checkerboard interaction assays PUM + Rif; assay type: cell-based; details: FICI
[10] = biological target: T2, E. coli RNAP σ^70 holoenzyme; assay: Nucleotide addition at elevated NTP concentrations; assay type: biochemical; details: 6 μM PUM; 10–500 μM varied NTP
[11] = tested on: S. pyogenes strain ATCC 12344; assay: Spontaneous resistance rate, Luria-Delbrück fluctuation assays; assay type: cell-based; details: compared with Rif
Summary of the method: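 Luria-Delbrück fluctuation assay. ~1×10^9 cfu S. pyogenes ATCC 12344 per plate were plated on Todd Hewitt agar (1.5% agar) containing 64 or 128 μg/ml test compound, or 1 or 2 μg/ml rifampicin. Colonies were counted after 24 h at 37°C, with at least six independent determinations each.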

S. pyogenes C203 = assay: Mouse Streptococcus pyogenes peritonitis model; assay type: in vivo
Summary of the method: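 Female ICR mice (23–25 g) were acclimatised for one week at 23±2°C and 55±10% humidity. They were infected intraperitoneally with 4×10^3 cfu S. pyogenes C203 in 0.5 ml saline containing 1% peptone. Groups of eight, randomised and unblinded, received 2.5-fold test compound dilutions in 5% dextrose by one of three regimens: i.v. at 10 min and 6 h (total 3.2–50 mg/kg); single i.v. at 10 min; or single s.c. at 10 min (each total 1.024–40 mg/kg).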

[12] = tested on: S. pyogenes PUM-resistant mutants; assay: Resistance levels of spontaneous PUM-resistant mutants; assay type: cell-based; details: substitutions at β residues 565, 681, and 684, and β′ residue 786
[13] = tested on: E. coli D21f2tolC with plasmid-encoded RNAP β/β′ derivatives; assay: E. coli plasmid-based resistance assay; assay type: cell-based; details: substitutions β565 Glu→Gly and β681 Met→Lys
Summary of the method: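 E. coli transformants were grown from single colonies in LB with 200 μg/ml ampicillin at 37°C with shaking to OD600 0.4–0.8. They were induced with 1 mM IPTG for 1 h. About 2×10^5 cells were added to wells holding a 2-fold dilution series of test compound in the same medium (final 0 or 25–4000 μg/ml) and incubated 16 h at 37°C with shaking.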

[14] = tested on: Staphylococcus simulans strain M22; assay: Effects on macromolecular synthesis; assay type: cell-based; details: PUM 100–200 μM
Summary of the method: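 Staphylococcus simulans M22 was grown in 0.5x Mueller Hinton II broth at 37°C with shaking to OD600 0.5, then diluted to OD600 0.1–0.2. [2-14C]-thymidine was added at 6 kBq/ml for 15 min, and the culture was split. One half received test compound (final 100–200 μM). Samples taken at 0, 10, 20 and 40 min were quenched in ice-cold 10% TCA/1 M NaCl and held 30–60 min on ice.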

[15] = tested on: S. pyogenes Rif-resistant mutants; assay: Cross-resistance of Rif-resistant mutants to PUM; assay type: cell-based; details: Figs. 1B–C,E
Summary of the method: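 S. pyogenes mutants were selected on Todd Hewitt agar with rifampicin at 0.1–2 μg/ml (1–16x MIC) and sequenced. Thirteen mutants and the isogenic wild-type parent were grown in Todd Hewitt broth at 37°C in 7% CO2/6% O2/4% H2/83% N2 to OD600 0.4–0.8. They were tested by broth microdilution with a 2-fold test compound series (0 or 1.56–100 μg/ml) for 16 h at 37°C. MIC was taken at >90% growth inhibition.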

[16] = tested on: E. coli GE-resistant mutants; assay: Cross-resistance of GE-resistant mutants to PUM; assay type: cell-based
[17] = biological target: T2, E. coli RNAP σ^70 holoenzyme; assay: Nucleotide addition on standard and U-less cassette templates; assay type: biochemical; details: standard vs U-less cassette template; 0–20 μM PUM

Compound: CC[C@@H](C)[C@@H]1NC(=O)[C@H](NC(=O)[C@@H](C)[C@@H](O)C(C)C)[C@H](C)OC(=O)[C@H]2COC(=O)CNC(=O)/C=C/[C@@]3(CO3)[C@H](C)Oc3ccc(cc3)[C@H](NC1=O)C(=O)N(C)[C@H](Cc1ccccc1)C(=O)N[C@@H]([C@H](C)O)C(=O)N2 [salinamide A] (X1-[dT][aIle][X2][dNMeF][aThr][dS]; ester 1-C; linker 3-6 via G)
- MICwild-type (E. coli strain D21f2tolC [1]): 0.049 µg/mL

Compound: GE23077
- MICwild-type (E. coli strain D21f2tolC [1]): 500 µg/mL

Compound: CCCC/C(C)=C/C=C(\C)C(=O)c1c(O)cc([C@H](C)CC/C=C/NC(=O)OC)oc1=O [myxopyronin B]
- MICwild-type (S. pyogenes ATCC 12344): 6.25 µg/mL
- MICwild-type (E. coli strain D21f2tolC [1]): 0.20 µg/mL

Compound: NC(=O)CC[C@@H](C(=O)NC[C@H]1O[C@@H](c2c[nH]c(=O)[nH]c2=O)[C@H](O)[C@@H]1O)N(O)C(=O)CN=C(N)N [PUM, pseudouridimycin]
- nucleotide specificity of inhibition, single-nucleotide addition (E. coli RNAP core enzyme): inhibits incorporation of U, but not G, A, or C
- effect on nucleotide addition in transcription initiation (E. coli RNAP [2]): Inhibition by PUM of nucleotide addition in transcription initiation
- IC50 (bacterial RNAP): 100 nM
- effect on nucleotide addition in transcription elongation (E. coli RNAP [3]): Inhibition by PUM of nucleotide addition in transcription elongation
- inhibition of purified RNAP containing β565 Glu→Asp [4]: PUM-resistant phenotype
- antibacterial activity in absence versus presence of human serum (human serum proteins; 30% human serum, Fig. 1C rows 1–4): Identical results
- unbound fraction (human serum proteins; human serum proteins, inferred from 30% human serum assays): ~ 100%
- MIC under these conditions (E. coli strain D21f2tolC [5]): ~800 µg/mL (≈ 1640 µM)
- effect on formation of catalytically-competent RNAP-promoter open complex, RPo [6]: Absence of inhibition
- cross-resistance with Lpm, Myx, Stl, CBR703, and Sal [7]: does not exhibit cross-resistance
- nucleotide specificity of inhibition, multiple-nucleotide addition [8]: inhibits incorporation of U, but not G, A, or C
- antibacterial activity when co-administered with Rif [9]: additive antibacterial activity
- effect of high NTP concentrations on transcription inhibition [10]: high concentrations of UTP–but not high concentrations of GTP, ATP, or CTP–overcome transcription inhibition by PUM
- spontaneous resistance rates [11]: an order-of-magnitude lower than those of Rif
- ED50 (dose yielding 50% survival at 7 days) (S. pyogenes C203): 9 mg/kg
- PUM-resistance (MIC/MICwild-type) [12]: ≥ 4 x
- resistance (MIC/MICwild-type) [13]: ≥ 4 x
- effect on DNA synthesis ([14C]-thymidine incorporation) [14]: little or no inhibition of DNA synthesis
- effect on RNA synthesis ([3H]-uridine incorporation) [14]: rapid and strong inhibition of RNA synthesis
- effect on protein synthesis ([14C]-isoleucine incorporation) [14]: slower and weaker inhibition of protein synthesis
- cross-resistance with Rif [15]: no cross-resistance
- cross-resistance with GE [16]: partial cross-resistance
- MICwild-type (S. pyogenes ATCC 12344): 6.25 µg/mL
- template dependence of transcription inhibition [17]: inhibits transcription only on templates that direct incorporation of U
- MICwild-type (E. coli strain D21f2tolC [1]): 400 µg/mL

Compound: CNC(=O)[C@@H](C)[C@H]1C(=O)/C(=C(O)/C=C/C(C)=C/[C@@H](C)[C@H]2O[C@@]3(C)O[C@H](C=C[C@@]34CO4)[C@@H]2C)C(=O)N1[C@@H]1CC[C@H](O)[C@H](C)O1 [streptolydigin]
- MICwild-type (S. pyogenes ATCC 12344): 3.13 µg/mL
- MICwild-type (E. coli strain D21f2tolC [1]): 3.13 µg/mL

Compound: CO[C@H]1/C=C/O[C@@]2(C)Oc3c(C)c(O)c4c(O)c(c(/C=N/N5CCN(C)CC5)c(O)c4c3C2=O)NC(=O)/C(C)=C\C=C\[C@H](C)[C@H](O)[C@@H](C)[C@@H](O)[C@@H](C)[C@H](OC(C)=O)[C@@H]1C [Rif, rifampin]
- MICwild-type (S. pyogenes ATCC 12344): 0.098 µg/mL
- MICwild-type (E. coli strain D21f2tolC [1]): 0.20 µg/mL

Compound: ONC(=Nc1ccccc1)c1cccc(C(F)(F)F)c1 [CBR703]
- MICwild-type (E. coli strain D21f2tolC [1]): 6.25 µg/mL

Compound: lipiarmycin A3
- MICwild-type (S. pyogenes ATCC 12344): 6.25 µg/mL
- MICwild-type (E. coli strain D21f2tolC [1]): 1.56 µg/mL
